What was measured:
[1] = biological target: Mitogen-activated protein kinase 1 (Homo sapiens) (UniProt P28482); assay: Inhibition of ERK2 at 30 uM by microfluidic mobility shift assay
Summary of the method: (§1)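 Single-concentration screen, singlicate, 30 uM final (diluted from 1 mM DMSO solutions), fluorescently tagged peptide substrate appropriate to each kinase, ATP at apparent Km for each protein. Phosphorylated and unphosphorylated peptides separated electrophoretically; conversion is the phosphorylated peak area over the sum of both peaks. No-inhibitor and no-ATP controls; H89 reference on each plate.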

[2] = biological target: Tyrosine-protein kinase Lyn (Homo sapiens, UniProt P07948); assay: Inhibition of LYN at 30 uM by microfluidic mobility shift assay; summary of the method: as §1
Tyrosine-protein kinase Lyn, sequence (P07948 2-512 limits assumed): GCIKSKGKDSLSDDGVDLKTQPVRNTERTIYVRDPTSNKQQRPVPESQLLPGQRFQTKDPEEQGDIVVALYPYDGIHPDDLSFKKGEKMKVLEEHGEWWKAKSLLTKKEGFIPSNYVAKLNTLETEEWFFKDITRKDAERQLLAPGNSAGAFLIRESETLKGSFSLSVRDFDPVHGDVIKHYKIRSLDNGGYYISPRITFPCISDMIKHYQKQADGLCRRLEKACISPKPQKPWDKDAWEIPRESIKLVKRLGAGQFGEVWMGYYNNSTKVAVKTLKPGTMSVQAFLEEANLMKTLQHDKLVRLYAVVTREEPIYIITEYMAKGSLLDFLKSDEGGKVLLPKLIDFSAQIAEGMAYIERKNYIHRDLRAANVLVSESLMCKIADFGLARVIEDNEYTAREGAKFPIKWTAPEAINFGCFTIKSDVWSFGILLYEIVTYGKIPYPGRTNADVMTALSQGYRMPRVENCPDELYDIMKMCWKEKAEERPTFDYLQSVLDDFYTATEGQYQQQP

[3] = biological target: Tyrosine-protein kinase Lck (Homo sapiens, UniProt P06239); assay: Inhibition of LCK at 30 uM by microfluidic mobility shift assay; summary of the method: as §1
Tyrosine-protein kinase Lck, sequence (P06239 2-509 limits assumed): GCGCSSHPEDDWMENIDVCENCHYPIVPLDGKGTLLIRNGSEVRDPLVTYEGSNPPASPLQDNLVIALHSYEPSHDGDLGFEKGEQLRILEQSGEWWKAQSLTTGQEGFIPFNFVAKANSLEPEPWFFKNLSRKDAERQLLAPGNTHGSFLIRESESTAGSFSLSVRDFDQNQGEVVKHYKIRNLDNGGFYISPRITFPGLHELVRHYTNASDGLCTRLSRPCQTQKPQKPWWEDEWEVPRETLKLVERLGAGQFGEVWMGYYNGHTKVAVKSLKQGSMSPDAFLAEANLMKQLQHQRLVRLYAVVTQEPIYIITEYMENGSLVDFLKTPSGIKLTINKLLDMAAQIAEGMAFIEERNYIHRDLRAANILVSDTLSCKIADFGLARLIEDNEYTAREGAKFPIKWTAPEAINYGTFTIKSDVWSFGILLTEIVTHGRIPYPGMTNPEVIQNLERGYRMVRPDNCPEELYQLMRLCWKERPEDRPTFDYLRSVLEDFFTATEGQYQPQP

[4] = biological target: MAP kinase-activated protein kinase 2 (Homo sapiens, UniProt P49137); assay: Inhibition of MAPKAPK2 at 30 uM by microfluidic mobility shift assay; summary of the method: as §1
MAP kinase-activated protein kinase 2, sequence (P49137 whole entry, looked up): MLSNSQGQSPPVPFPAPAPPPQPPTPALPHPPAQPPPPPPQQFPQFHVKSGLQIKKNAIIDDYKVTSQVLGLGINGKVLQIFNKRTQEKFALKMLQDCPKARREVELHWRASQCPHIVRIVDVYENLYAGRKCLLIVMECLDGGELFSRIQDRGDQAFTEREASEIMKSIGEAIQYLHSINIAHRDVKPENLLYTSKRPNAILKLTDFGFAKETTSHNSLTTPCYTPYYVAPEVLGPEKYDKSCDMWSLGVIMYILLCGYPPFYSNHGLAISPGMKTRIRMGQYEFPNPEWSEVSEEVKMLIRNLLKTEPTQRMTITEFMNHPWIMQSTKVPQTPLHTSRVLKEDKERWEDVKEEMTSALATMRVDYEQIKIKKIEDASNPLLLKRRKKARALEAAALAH

[5] = biological target: Tyrosine-protein kinase Fyn (Homo sapiens, UniProt P06241); assay: Inhibition of FYN at 30 uM by microfluidic mobility shift assay; summary of the method: as §1
Tyrosine-protein kinase Fyn, sequence (P06241 2-537 limits assumed): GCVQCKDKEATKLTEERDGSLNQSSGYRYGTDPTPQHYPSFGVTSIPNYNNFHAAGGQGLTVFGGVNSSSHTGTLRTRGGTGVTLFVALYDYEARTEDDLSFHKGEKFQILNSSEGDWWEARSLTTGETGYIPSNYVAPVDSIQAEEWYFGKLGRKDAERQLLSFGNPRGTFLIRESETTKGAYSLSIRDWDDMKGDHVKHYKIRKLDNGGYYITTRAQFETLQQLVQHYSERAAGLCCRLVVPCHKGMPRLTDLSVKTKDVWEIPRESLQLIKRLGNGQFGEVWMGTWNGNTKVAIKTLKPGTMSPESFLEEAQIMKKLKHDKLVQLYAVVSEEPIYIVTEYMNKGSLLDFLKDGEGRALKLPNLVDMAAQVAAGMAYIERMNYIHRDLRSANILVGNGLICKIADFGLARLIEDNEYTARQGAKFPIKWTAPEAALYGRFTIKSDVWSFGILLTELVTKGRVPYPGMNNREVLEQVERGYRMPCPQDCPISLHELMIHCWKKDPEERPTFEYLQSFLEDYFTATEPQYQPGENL

[6] = biological target: Glycogen synthase kinase-3 beta (Homo sapiens) (UniProt P49841); assay: Inhibition of GSK3B at 30 uM by microfluidic mobility shift assay; summary of the method: as §1
Glycogen synthase kinase-3 beta (Homo sapiens), sequence (P49841 whole entry, looked up): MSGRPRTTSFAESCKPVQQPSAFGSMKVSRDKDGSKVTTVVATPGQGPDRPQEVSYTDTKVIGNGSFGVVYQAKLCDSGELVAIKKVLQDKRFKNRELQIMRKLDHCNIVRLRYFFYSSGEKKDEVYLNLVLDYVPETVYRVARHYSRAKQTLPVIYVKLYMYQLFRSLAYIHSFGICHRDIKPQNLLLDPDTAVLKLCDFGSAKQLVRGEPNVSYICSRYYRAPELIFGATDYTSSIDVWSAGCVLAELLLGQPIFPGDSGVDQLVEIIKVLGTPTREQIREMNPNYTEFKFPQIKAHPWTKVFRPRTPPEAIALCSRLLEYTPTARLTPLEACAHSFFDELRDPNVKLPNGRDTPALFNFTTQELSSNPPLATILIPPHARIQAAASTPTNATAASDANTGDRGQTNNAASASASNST

[7] = biological target: Mitogen-activated protein kinase 3 (Homo sapiens) (UniProt P27361); assay: Inhibition of ERK1 at 30 uM by microfluidic mobility shift assay; summary of the method: as §1
Mitogen-activated protein kinase 3 (Homo sapiens), sequence (P27361 whole entry): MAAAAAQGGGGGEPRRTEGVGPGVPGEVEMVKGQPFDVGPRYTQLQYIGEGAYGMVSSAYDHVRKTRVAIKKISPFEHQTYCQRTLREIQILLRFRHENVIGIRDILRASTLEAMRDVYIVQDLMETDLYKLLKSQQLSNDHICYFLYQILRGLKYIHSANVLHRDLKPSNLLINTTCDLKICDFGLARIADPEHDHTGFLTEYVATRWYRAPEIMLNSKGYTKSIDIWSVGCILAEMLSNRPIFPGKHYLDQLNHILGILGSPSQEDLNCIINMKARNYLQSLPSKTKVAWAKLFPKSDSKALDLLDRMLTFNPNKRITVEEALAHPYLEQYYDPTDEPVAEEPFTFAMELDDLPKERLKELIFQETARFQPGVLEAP

[8] = biological target: RAC-beta serine/threonine-protein kinase (Homo sapiens) (UniProt P31751); assay: Inhibition of AKT2 at 30 uM by microfluidic mobility shift assay; summary of the method: as §1
RAC-beta serine/threonine-protein kinase (Homo sapiens), sequence (P31751 whole entry): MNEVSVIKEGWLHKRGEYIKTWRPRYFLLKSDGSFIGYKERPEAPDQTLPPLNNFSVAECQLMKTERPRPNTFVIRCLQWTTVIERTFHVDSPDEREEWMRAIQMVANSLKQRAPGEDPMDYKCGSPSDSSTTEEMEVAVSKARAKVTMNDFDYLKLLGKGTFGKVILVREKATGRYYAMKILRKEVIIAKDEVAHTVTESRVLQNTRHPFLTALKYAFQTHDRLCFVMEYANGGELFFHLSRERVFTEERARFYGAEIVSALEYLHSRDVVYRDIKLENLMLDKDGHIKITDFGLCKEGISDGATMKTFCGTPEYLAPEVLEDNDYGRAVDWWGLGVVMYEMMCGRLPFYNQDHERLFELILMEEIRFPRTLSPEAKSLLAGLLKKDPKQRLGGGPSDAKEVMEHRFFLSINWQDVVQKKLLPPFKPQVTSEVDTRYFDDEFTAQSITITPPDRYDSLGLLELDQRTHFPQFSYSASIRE

[9] = biological target: T1, MAP kinase-activated protein kinase 5 (Homo sapiens) (UniProt Q8IW41); assay: Inhibition of PRAK1 at 30 uM by microfluidic mobility shift assay; summary of the method: as §1
T1 sequence (whole entry): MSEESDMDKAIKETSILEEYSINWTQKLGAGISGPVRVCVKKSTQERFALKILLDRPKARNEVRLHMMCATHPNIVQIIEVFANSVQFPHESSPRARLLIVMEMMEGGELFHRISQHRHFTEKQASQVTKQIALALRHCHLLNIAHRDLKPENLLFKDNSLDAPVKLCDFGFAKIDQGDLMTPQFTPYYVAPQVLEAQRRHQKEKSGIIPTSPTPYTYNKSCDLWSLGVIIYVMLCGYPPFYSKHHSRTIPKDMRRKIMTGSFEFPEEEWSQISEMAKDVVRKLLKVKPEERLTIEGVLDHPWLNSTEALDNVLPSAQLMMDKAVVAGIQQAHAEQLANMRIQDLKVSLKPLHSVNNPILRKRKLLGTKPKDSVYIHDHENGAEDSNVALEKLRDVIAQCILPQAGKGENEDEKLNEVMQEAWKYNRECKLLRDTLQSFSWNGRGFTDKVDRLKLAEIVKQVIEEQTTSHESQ

[10] = Inhibition of PKA at 30 uM by microfluidic mobility shift assay; summary of the method: as §1
[11] = biological target: Serine/threonine-protein kinase Chk2 (Homo sapiens, UniProt O96017); assay: Inhibition of CHK2 at 30 uM by microfluidic mobility shift assay; summary of the method: as §1
Serine/threonine-protein kinase Chk2, sequence (O96017 whole entry): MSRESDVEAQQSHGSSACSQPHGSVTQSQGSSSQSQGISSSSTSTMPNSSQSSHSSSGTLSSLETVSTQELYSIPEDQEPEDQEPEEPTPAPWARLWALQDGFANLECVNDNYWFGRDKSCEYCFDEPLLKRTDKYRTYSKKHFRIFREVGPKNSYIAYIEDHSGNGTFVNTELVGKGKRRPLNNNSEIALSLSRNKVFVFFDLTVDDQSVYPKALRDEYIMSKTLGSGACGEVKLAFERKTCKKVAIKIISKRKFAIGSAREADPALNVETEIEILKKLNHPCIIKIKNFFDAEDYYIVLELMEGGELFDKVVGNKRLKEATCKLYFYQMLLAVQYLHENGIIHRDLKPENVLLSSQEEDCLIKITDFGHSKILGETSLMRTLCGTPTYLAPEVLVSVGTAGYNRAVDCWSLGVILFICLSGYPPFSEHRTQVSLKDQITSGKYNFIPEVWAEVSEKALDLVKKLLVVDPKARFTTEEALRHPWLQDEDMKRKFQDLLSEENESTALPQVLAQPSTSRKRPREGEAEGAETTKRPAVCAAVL

Mitogen-activated protein kinase 1 (Homo sapiens), sequence (P28482 whole entry): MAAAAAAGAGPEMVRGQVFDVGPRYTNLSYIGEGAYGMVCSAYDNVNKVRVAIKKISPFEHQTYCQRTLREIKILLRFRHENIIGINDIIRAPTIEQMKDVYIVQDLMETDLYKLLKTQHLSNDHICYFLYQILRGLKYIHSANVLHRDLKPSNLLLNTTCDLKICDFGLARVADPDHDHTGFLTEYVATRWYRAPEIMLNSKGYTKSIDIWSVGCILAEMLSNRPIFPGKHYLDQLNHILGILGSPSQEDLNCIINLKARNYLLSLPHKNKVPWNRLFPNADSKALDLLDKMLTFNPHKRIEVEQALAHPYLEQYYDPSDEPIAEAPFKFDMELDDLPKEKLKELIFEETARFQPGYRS

Row | Compound | inhibition [1] [%] | inhibition [2] [%] | inhibition [3] [%] | inhibition [4] [%] | inhibition [5] [%] | inhibition [6] [%] | inhibition [7] [%] | inhibition [8] [%] | inhibition [9] [%] | inhibition [10] [%] | inhibition [11] [%]
1 | CC(C)(C)c1cc2nn(-c3ccccc3)c(N)c2c(=O)[nH]1 | 18 | 8 | 8 | 6 | 9 | 31 | 21 | 3 | 2 | 1 | 5
2 | Cn1nc2c3c(nc(-c4ccccc4)cc31)NCC(=O)N2 | 2 | 6 | 6 | 8 | 12 | 14 | 5 | 1 | 3 | 0 | 5
3 | COc1ccc(S(=O)(=O)Nc2nn(C)c3cc(C)[nH]c(=O)c23)c(OC)c1 | 1 | -1 | -1 | 2 | 3 | 0 | 4 | 6 | 1 | 3 | 6
4 | COCCNc1nc(-c2ccccc2)cc2c1c(N)nn2C | 0 | 4 | 9 | 2 | 0 | 3 | 3 | -1 | 1 | -3 | 8
5 | Cn1nc(N)c2c(=O)[nH]c(-c3ccccn3)cc21 | 9 | 10 | 21 | 36 | 24 | 46 | 10 | 10 | 9 | 5 | 25
6 | COc1ccc(-c2cc3nn(-c4ccccc4)c(N)c3c(=O)[nH]2)cc1 | 3 | 90 | 75 | 7 | 88 | 14 | 8 | 0 | 12 | -6 | -3
7 | CN1CCN(c2ccc(-c3cc4[nH]nc(N)c4c(=O)[nH]3)cc2)CC1 | -2 | 76 | 74 | 55 | 76 | 42 | 4 | 6 | 11 | 98 | 68
8 | Cc1cc2c(c(N)nn2C)c(N2CC[C@H](O)C2)n1 | 2 | 5 | 1 | 2 | 1 | -6 | 2 | 4 | 1 | 4 | -2
9 | COc1ccc(-c2cc3[nH]nc(N)c3c(=O)[nH]2)cc1 | 12 | 56 | 54 | 59 | 50 | 78 | 13 | 11 | 7 | 82 | 43
10 | COc1cccc(-c2cc3[nH]nc(N)c3c(=O)[nH]2)c1 | 15 | 49 | 48 | 56 | 42 | 58 | 20 | 2 | 10 | 48 | 52
11 | Cc1cc2nc(N)nc(N)c2c(=O)[nH]1 | 9 | 10 | 12 | 26 | 11 | 36 | 9 | 0 | 3 | -1 | 16
12 | CN1CCN(c2ccc(-c3cc4nn(-c5ccccc5)c(N)c4c(=O)[nH]3)cc2)CC1 | 7 | 100 | 100 | 4 | 99 | 12 | 0 | 10 | 4 | 2 | 18
13 | Nc1n[nH]c2cc(-c3ccc(N4CCOCC4)cc3)[nH]c(=O)c12 | -3 | 63 | 44 | 55 | 62 | 41 | 9 | 7 | 11 | 88 | 38
14 | COCCNc1nc(C)cc2c1c(N)nn2C | 8 | 6 | 1 | 6 | -1 | 1 | 5 | -3 | 5 | 19 | -2
15 | COc1ccc(-c2cc3c(c(N)nn3C)c(=O)[nH]2)cc1 | 16 | 49 | 46 | 51 | 56 | 81 | 28 | -8 | 16 | 8 | 16
16 | COc1cccc(-c2cc3c(c(N)nn3C)c(=O)[nH]2)c1 | 22 | 26 | 22 | 47 | 23 | 61 | 19 | 1 | 6 | 7 | 31
17 | COc1ccccc1-c1cc2nn(-c3ccccc3)c(N)c2c(=O)[nH]1 | 13 | 86 | 72 | -1 | 77 | 3 | 21 | 0 | 6 | 6 | 16
18 | Cc1cc2c(c(NS(C)(=O)=O)nn2C)c(=O)[nH]1 | 3 | 1 | 4 | 1 | 11 | 13 | 0 | 16 | 0 | -2 | -1
19 | Cc1nc(N)c2c(=O)[nH]c(C)cc2n1 | 3 | 7 | 5 | 18 | 8 | 52 | 4 | 2 | 1 | 2 | 5
20 | Nc1n[nH]c2cc(-c3cccnc3)[nH]c(=O)c12 | 14 | 39 | 34 | 40 | 24 | 71 | 19 | 8 | 12 | 35 | 27
21 | Nc1n[nH]c2cc(-c3ccccn3)[nH]c(=O)c12 | 12 | 49 | 56 | 41 | 54 | 60 | 11 | 8 | 18 | 42 | 47
22 | COc1ccc(-c2c(C)[nH]c(=O)c3c(N)nn(C)c23)cc1 | 7 | 19 | 11 | 24 | 20 | 58 | 13 | 25 | 13 | 10 | 18
23 | CC(=O)Nc1nn(C)c2cc(-c3ccc(N4CCN(C)CC4)cc3)[nH]c(=O)c12 | 4 | 8 | 10 | 5 | 15 | -3 | 3 | -1 | 6 | 3 | 3

— ChEMBL document CHEMBL1811853, “Design and evaluation of 3-aminopyrazolopyridinone kinase inhibitors inspired by the natural product indirubin” (Bioorg Med Chem, 2011)
